pIC50: −log10 of the molar value.

For assay [1], the species on record is Homo sapiens. Kind of assay: Selectivity for human factor 10a over human thrombin.
Assay [2] deals with Coagulation factor X (Homo sapiens, UniProt P00742). Kind of assay: Inhibition of human factor 10a.
The species entered for assay [3] is Homo sapiens. Kind of assay: Selectivity for human factor 10a over human trypsin.
Assay [4] addresses Prothrombin (Homo sapiens, UniProt P00734). The assay can be described thus: Inhibition of human thrombin.
Assay [5] addresses Trypsin (Homo sapiens, UniProt P07477+P07478+P35030). Kind of assay: Inhibition of human trypsin. In kind it is protein assay.
The subject of assay [6] is Mus musculus. Kind of assay: Anticoagulant activity in ICR mouse plasma assessed as PT-prolongation at 100 mg/kg, po after 0.5 hrs relative to control. In kind it is functional. The method in brief:
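Male ICR mice (20–35 g), fasted overnight, were given compound orally by gastric tube at 100 mg/kg as a suspension in 0.5% methylcellulose. At 0.5 h, blood was drawn from the abdominal vena cava into 3.8% citrate, and platelet-poor plasma was prepared by centrifugation. PT was measured and expressed as percent change versus vehicle or normal plasma, mean ± SEM, n = 3.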

Assay [7] has as its system Plasma. The assay can be described thus: Anticoagulant activity in human plasma assessed as concentration required to double prothrombin time. In kind it is functional.
Assay [8] concerns Plasma. Kind of assay: Anticoagulant activity in mouse plasma assessed as concentration required to double prothrombin time. In kind it is functional. The method, boiled down: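 Pooled citrated mouse plasma was incubated with diluted compound for 1 min at 37 °C. Brain thromboplastin PT reagent was then added to start clotting, and clot time was read on a coagulometer. The concentration doubling clotting time (CT₂) was estimated from each individual dose–response curve.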

Coagulation factor X, sequence (P00742 41-179 limits assumed): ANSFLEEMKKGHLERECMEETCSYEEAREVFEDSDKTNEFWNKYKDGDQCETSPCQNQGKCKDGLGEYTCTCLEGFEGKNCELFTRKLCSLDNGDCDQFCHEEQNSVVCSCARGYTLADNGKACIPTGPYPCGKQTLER
Coagulation factor X, sequence (P00742 235-488 limits assumed): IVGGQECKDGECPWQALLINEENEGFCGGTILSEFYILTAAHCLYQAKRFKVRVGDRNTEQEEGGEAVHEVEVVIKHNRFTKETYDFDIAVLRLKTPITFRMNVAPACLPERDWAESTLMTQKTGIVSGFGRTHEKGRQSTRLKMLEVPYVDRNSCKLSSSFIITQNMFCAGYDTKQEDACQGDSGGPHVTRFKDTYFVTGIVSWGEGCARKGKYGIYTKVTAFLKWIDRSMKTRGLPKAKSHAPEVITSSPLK

Consider `CS(=O)(=O)N(Cc1ccc2ccc(C(=N)N)cc2c1)C1CCN(Cc2cccc(C#N)c2)CC1`, for which the figures for the Selectivity ratio in assay [1] and in assay [3] were greater than 7000 and greater than 100, respectively. The negative-log IC50 (pIC50) in assay [2] was 5.64.
For the compound `COc1ccc(OC)c(S(=O)(=O)N2CCC(N(Cc3ccc4ccc(C(=N)N)cc4c3)C(C)=O)CC2)c1`, the Selectivity ratio in assay [1] is greater than 7000; in assay [3], greater than 100. The results for the pIC50 in assay [4] and in assay [2] were less than 4.00 and 7.92, respectively. This compound also displayed an IC50 in assay [5] of 2500 nM.
With `CCOC(=O)CC(=O)N(C/C=C/c1cccc(/C(N)=N\O)c1)C1CCN(S(=O)(=O)c2cc(OC)ccc2OC)CC1`, the Selectivity ratio is greater than 7000 in assay [1] and greater than 100 in assay [3]. Further, the Activity in assay [6] was found to be 187%.
`CS(=O)(=O)N(Cc1ccc2ccc(C(=N)N)cc2c1)C1CCN(S(=O)(=O)c2cccc(C#N)c2)CC1` gave a negative logarithm of the IC50 (pIC50) in assay [2] of 6.77.
Take `CS(=O)(=O)N(Cc1ccc2ccc(C(=N)N)cc2c1)C1CCN(Cc2cccc(Cl)c2)CC1`: the Selectivity ratio in assay [1] is greater than 7000; in assay [3], greater than 100. This compound also gave a pIC50 in assay [2] of 5.77.
In assay [2], `COc1ccc(OC)c(S(=O)(=O)N2CCC(N(C)Cc3ccc4ccc(C(=N)N)cc4c3)CC2)c1` had a pIC50 of 6.23.
As to `CS(=O)(=O)N(Cc1ccc2ccc(C(=N)N)cc2c1)C1CCN(C(=O)c2cccc(C#N)c2)CC1`, the Selectivity ratio in assay [1] is greater than 7000; in assay [3], greater than 100. Also, in assay [2], the pIC50 is less than 4.00.
`CS(=O)(=O)N(Cc1ccc2ccc(C(=N)N)cc2c1)C1CCN(S(=O)(=O)c2cc(Cl)sc2Cl)CC1` had a pIC50 in assay [2] of 7.00.
Consider `Cc1ccc(S(=O)(=O)N2CCC(N(Cc3ccc4ccc(C(=N)N)cc4c3)S(C)(=O)=O)CC2)cc1`, for which the Selectivity ratio is greater than 7000 in assay [1] and greater than 100 in assay [3]. The pIC50 in assay [2] is less than 4.00.
With `CCOC(=O)CC(=O)N(Cc1ccc2ccc(/C(N)=N\O)cc2c1)C1CCN(S(=O)(=O)c2cc(OC)ccc2OC)CC1`, the Selectivity ratio in assay [1] is greater than 7000; in assay [3], greater than 100. In assay [6], the Activity worked out at 109%.
For the compound `COc1ccc(Cl)cc1S(=O)(=O)N1CCC(N(Cc2ccc3ccc(C(=N)N)cc3c2)S(C)(=O)=O)CC1`, the figures for the Selectivity ratio in assay [1] and in assay [3] were greater than 7000 and greater than 100, respectively. In addition, the pIC50 in assay [2] was 7.41.
As to `COc1ccc(C)cc1S(=O)(=O)N1CCC(N(Cc2ccc3ccc(C(=N)N)cc3c2)S(C)(=O)=O)CC1`, the results for the Selectivity ratio in assay [1] and in assay [3] were greater than 7000 and greater than 100, respectively. The compound also had a pIC50 in assay [2] of 7.24.
In the case of `CCOC(=O)CS(=O)(=O)N(C/C=C/c1cccc(/C(N)=N\O)c1)C1CCN(S(=O)(=O)c2cc(OC)ccc2OC)CC1`, the Selectivity ratio is greater than 7000 in assay [1] and greater than 100 in assay [3]. Moreover, the Activity in assay [6] came out at 116%.
The compound `CS(=O)(=O)N(Cc1ccc2ccc(C(=N)N)cc2c1)C1CCN(S(=O)(=O)c2ccc(Cl)cc2)CC1` gave a pIC50 in assay [2] of 5.80.
In the case of `COc1ccc(OC)c(S(=O)(=O)N2CCC(N(Cc3ccc4ccc(C(=N)N)cc4c3)S(=O)(=O)CC(=O)O)CC2)c1`, the Selectivity ratio is greater than 7000 in assay [1] and greater than 100 in assay [3]. The values for the pIC50 in assay [4] and in assay [2] were less than 4.00 and 7.89, respectively. This compound also showed an IC50 in assay [5] of 2700 nM. The Activity in assay [7] is 0.55 µM; in assay [8] it was 1.7 µM.
In the case of `CCOC(=O)CS(=O)(=O)N(Cc1ccc2ccc(/C(N)=N\O)cc2c1)C1CCN(S(=O)(=O)c2cc(OC)ccc2OC)CC1`, the Activity in assay [6] was found to be 101%.
`CS(=O)(=O)N(Cc1ccc2ccc(C(=N)N)cc2c1)C1CCN(S(=O)(=O)c2cc(Cl)ccc2Cl)CC1` showed a pIC50 in assay [2] of 7.19.
Turning to `CS(=O)(=O)N(Cc1ccc2ccc(C(=N)N)cc2c1)C1CCN(C(=O)c2cccc(Cl)c2)CC1`, the Selectivity ratio in assay [1] is greater than 7000; in assay [3], greater than 100. In assay [2], this compound showed a pIC50 of less than 4.00.
As to `CS(=O)(=O)N(Cc1ccc2ccc(C(=N)N)cc2c1)C1CCN(S(=O)(=O)c2c(Cl)cccc2Cl)CC1`, the Selectivity ratio is greater than 7000 in assay [1] and greater than 100 in assay [3]. For the same compound, the pIC50 in assay [2] is less than 4.00.
For `COc1ccc(OC)c(S(=O)(=O)N2CCC(N(Cc3ccc4ccc(C(=N)N)cc4c3)C(=O)CC(=O)O)CC2)c1`, the results for the Selectivity ratio in assay [1] and in assay [3] were greater than 7000 and greater than 100, respectively. The figures for the pIC50 in assay [4] and in assay [2] were less than 4.00 and 8.09, respectively. The compound also returned a half-inhibitory concentration (IC50) in assay [5] of 3700 nM. Also, the Activity in assay [7] was determined as 0.56 µM; in assay [8] it was 1.6 µM.
For the compound `CS(=O)(=O)N(Cc1ccc2ccc(C(=N)N)cc2c1)C1CCN(S(=O)(=O)c2ccccc2Cl)CC1`, the Selectivity ratio in assay [1] is greater than 7000; in assay [3] it was greater than 100. Besides, in assay [2], the pIC50 was 6.46.
As for `COc1ccc(OC)c(S(=O)(=O)N2CCC(N(C/C=C/c3cccc(C(=N)N)c3)S(=O)(=O)CC(=O)O)CC2)c1`, the Selectivity ratio in assay [1] was greater than 7000; in assay [3] it was greater than 100. The pIC50 in assay [4] was less than 4.00; in assay [2], 8.00. Besides, the IC50 in assay [5] came to 5300 nM. Besides, the Activity in assay [7] stood at 0.47 µM; in assay [8], 1.2 µM.
As for `CC(=N)N1CC[C@H](Oc2ccc([C@H](Cc3ccc4ccc(C(=N)N)cc4c3)C(=O)O)cc2)C1` [DX-9065A], in assay [5], the IC50 turned out to be 3200 nM. In addition, the results for the Activity in assay [6], in assay [7] and in assay [8] were 151%, 0.55 µM and 4.9 µM, respectively.
`CS(=O)(=O)N(Cc1ccc2ccc(C(=N)N)cc2c1)C1CCNCC1`: the Selectivity ratio in assay [1] was greater than 7000; in assay [3], greater than 100. This compound also showed a pIC50 in assay [2] of less than 4.00.
`COc1ccc(OC)c(S(=O)(=O)N2CCC(N(Cc3ccc4ccc(C(=N)N)cc4c3)S(C)(=O)=O)CC2)c1`: the Selectivity ratio in assay [1] was greater than 7000; in assay [3] it was greater than 100. Moreover, the results for the pIC50 in assay [4] and in assay [2] were less than 4.00 and 7.96, respectively. The same compound registered an IC50 in assay [5] of 1100 nM.
Compound `CS(=O)(=O)N(Cc1ccc2ccc(C(=N)N)cc2c1)C1CCN(S(=O)(=O)c2ccccc2)CC1` had a negative logarithm of the IC50 (pIC50) in assay [2] of 6.07.
With `Cc1cccc(S(=O)(=O)N2CCC(N(Cc3ccc4ccc(C(=N)N)cc4c3)S(C)(=O)=O)CC2)c1`, in assay [2], the pIC50 is 6.60.
`COc1ccc(OC)c(S(=O)(=O)N2CCC(N(C/C=C/c3cccc(C(=N)N)c3)C(=O)CC(=O)O)CC2)c1`: the Selectivity ratio in assay [1] is greater than 7000; in assay [3], greater than 100. In addition, the pIC50 is less than 4.00 in assay [4] and 7.89 in assay [2]. This compound came in with an IC50 in assay [5] of 6000 nM. Further, the Activity in assay [6] stood at 104%; in assay [7], 0.55 µM; in assay [8], 1.4 µM.
With `CS(=O)(=O)N(Cc1ccc2ccc(C(=N)N)cc2c1)C1CCN(S(=O)(=O)c2ccc(Cl)c(Cl)c2)CC1`, the results for the Selectivity ratio in assay [1] and in assay [3] were greater than 7000 and greater than 100, respectively. Moreover, the pIC50 in assay [2] was 6.72.
Take `CS(=O)(=O)N(Cc1ccc2ccc(C(=N)N)cc2c1)C1CCN(c2ccncc2)CC1`: in assay [2], the pIC50 is 7.05.
`Cc1ccccc1S(=O)(=O)N1CCC(N(Cc2ccc3ccc(C(=N)N)cc3c2)S(C)(=O)=O)CC1`: the figures for the Selectivity ratio in assay [1] and in assay [3] were greater than 7000 and greater than 100, respectively. Moreover, the pIC50 in assay [2] was 6.02.
With `CS(=O)(=O)N(Cc1ccc2ccc(C(=N)N)cc2c1)C1CCN(S(=O)(=O)c2cccc(Cl)c2)CC1`, the pIC50 in assay [2] was 7.31.
For the compound `CS(=O)(=O)N(Cc1ccc2ccc(C(=N)N)cc2c1)C1CCN(S(=O)(=O)c2cccc(F)c2)CC1`, the Selectivity ratio in assay [1] is greater than 7000; in assay [3] it was greater than 100. In assay [2], this compound had a negative-log IC50 (pIC50) of 6.10.
The compound `CS(=O)(=O)N(Cc1ccc2ccc(C(=N)N)cc2c1)C1CCN(S(=O)(=O)c2cccc(-c3ccccc3)c2)CC1` showed a negative-log IC50 (pIC50) in assay [2] of 6.70.
With `CS(=O)(=O)N(Cc1ccc2ccc(C(=N)N)cc2c1)C1CCN(S(=O)(=O)c2cccc(Cl)c2Cl)CC1`, the Selectivity ratio in assay [1] was greater than 7000; in assay [3] it was greater than 100. The pIC50 in assay [2] is 6.25.
Taken in the same sequence, the figures for `CS(=O)(=O)N1CCC(N(Cc2ccc3ccc(C(=N)N)cc3c2)S(C)(=O)=O)CC1` were greater than 7000, greater than 100 and less than 4.00.

Values taken from ChEMBL document CHEMBL1147967, “Prodrug-based design, synthesis, and biological evaluation of N-benzenesulfonylpiperidine derivatives as novel, orally active factor Xa inhibitors” (Bioorg Med Chem, 2007).
